According to ChEMBL document CHEMBL1133709, “Acyclic analogues of deoxyadenosine 3',5'-bisphosphates as P2Y(1) receptor antagonists” (J Med Chem, 2000):
Calls of active or inactive are those of the source. The rule behind the calls is not given here.

Key:
[1] = tested on: Meleagris gallopavo; assay: Antagonism of PLC stimulation elicited by 30(nM) 2-Me SADP in turkey RBC; type: functional; parameters: concentration or dose not given beside the values; conditions: dose or concentration not given here
Summary of the method: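 Turkey erythrocytes labeled 18–24 h with 2-[3H]myo-inositol at 37 °C; ghost membranes with 1 μM GTPγS and test compound combined with 30 nM 2-MeSADP, 5 min at 30 °C, Hepes pH 7.0. [3H]inositol phosphates separated by anion exchange. IC50 for 50% inhibition of agonist response; at least three experiments, different membrane preparations, duplicate or triplicate assays.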

[2] = target: P2Y purinoceptor 1 (Meleagris gallopavo) (UniProt P49652); assay: P2Y purinoceptor 1 mediated PLC stimulation in turkey RBC, NE represents no effect
Summary of the method: (§1)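 Compound alone added to [3H]inositol-labeled turkey erythrocyte ghosts (~175 μg protein) with 1 μM GTPγS in Hepes pH 7.0 medium, 5 min at 30 °C. Total [3H]inositol phosphates quantified by anion-exchange chromatography. EC50 from four-parameter logistic fit, 3–8 independent curves. Efficacy relative to a maximal 2-MeSADP concentration in the same experiment; NE = no effect at 100 μM.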

[3] = Antagonism of PLC stimulation elicited by 10(nM) 2-Me SADP in turkey RBC; type: functional, Meleagris gallopavo
[4] = target: P2Y purinoceptor 1 (Meleagris gallopavo) (UniProt P49652); assay: In vitro agonistic activity was determined for stimulation of PLC at Turkey erythrocyte P2Y purinoceptor 1; type: functional; summary of the method: as §1
[5] = tested on: Meleagris gallopavo; assay: Tested in vitro for effective concentration required for stimulation of phospholipase C (PLC) against [3H]inositol labeled Turkey Erythrocyte P2Y purinoceptor 1; type: functional; summary of the method: as §1

Chain of P2Y purinoceptor 1 (Meleagris gallopavo) (P49652 whole entry): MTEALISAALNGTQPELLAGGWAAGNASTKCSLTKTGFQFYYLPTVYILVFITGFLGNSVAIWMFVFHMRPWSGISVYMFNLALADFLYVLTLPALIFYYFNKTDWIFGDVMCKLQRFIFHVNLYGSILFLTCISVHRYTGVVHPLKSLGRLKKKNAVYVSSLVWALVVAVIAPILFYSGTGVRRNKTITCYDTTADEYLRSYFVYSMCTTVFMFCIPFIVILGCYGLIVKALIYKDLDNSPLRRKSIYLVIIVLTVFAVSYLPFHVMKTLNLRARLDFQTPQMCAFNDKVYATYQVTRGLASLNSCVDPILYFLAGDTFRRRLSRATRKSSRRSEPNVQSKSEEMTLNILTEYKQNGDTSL

PLC stimulation [2]	IC50 [3]	Increase [4]	EC50 [5]	SMILES	inhibition [1]
inactive	1.6 µM	–	–	CNc1ncnc2c1ncn2CCC(COP(=O)(O)O)COP(=O)(O)O	100%
inactive	–	–	–	CNc1ncnc2c1ncn2[C@H]1C[C@H](OP(=O)(O)O)[C@@H](COP(=O)(O)O)O1	–
inactive	0.206 µM	–	–	CNc1nc(Cl)nc2c1ncn2[C@H]1C[C@H](OP(=O)(O)O)[C@@H](COP(=O)(O)O)O1	95%
inactive	0.331 µM	–	–	CNc1ncnc2c1ncn2[C@@H]1C[C@H](COP(=O)(O)O)[C@H](OP(=O)(O)O)C1	99%
inactive	7.57 µM	–	–	Nc1nc(Cl)nc2c1ncn2CCC(COP(=O)(O)O)COP(=O)(O)O	94%
–	2.53 µM	27%	7.21 µM	Nc1ncnc2c1ncn2[C@@H]1C[C@H](COP(=O)(O)O)[C@H](OP(=O)(O)O)C1	73%
–	5.76 µM	–	6.29 µM	Nc1ncnc2c1ncn2[C@H]1C[C@H](OP(=O)(O)O)[C@@H](COP(=O)(O)O)O1	87%
inactive	0.84 µM	–	–	CNc1nc(Cl)nc2c1ncn2CCC(COP(=O)(O)O)COP(=O)(O)O	99%
inactive	> 50 µM	–	–	Nc1ncnc2c1ncn2CCC(COP(=O)(O)O)COP(=O)(O)O	63%
–	> 50 µM	–	–	CNc1ncnc2c1ncn2C/C=C\CC(COP(=O)(O)O)COP(=O)(O)O (stereo in doubt; 15) [listing 1 of 2 here]	–
inactive	–	–	–	CNc1ncnc2c1ncn2C/C=C\CC(COP(=O)(O)O)COP(=O)(O)O (stereo in doubt; 15) [listing 2 of 2 here]	77%
inactive	15.5 µM	–	–	CNc1nc(Cl)nc2c1ncn2CC(=O)Nc1cc(CP(=O)(O)O)cc(CP(=O)(O)O)c1	94%
–	100 µM	–	–	CNc1ncnc2c1ncn2C/C=C\CC(COP(=O)(O)O)COP(=O)(O)O (stereo in doubt; 16) [listing 1 of 2 here]	–
inactive	0.206 µM	–	–	CNc1nc(Cl)nc2c1ncn2[C@@H]1C[C@H](COP(=O)(O)O)[C@H](OP(=O)(O)O)C1	95%
inactive	14 µM	–	–	CNc1nc(Cl)nc2c1ncn2CC(=O)N(CCOP(=O)(O)O)CCOP(=O)(O)O	89%
inactive	100 µM	–	–	CNc1ncnc2c1ncn2CCCCCC(COP(=O)(O)O)COP(=O)(O)O	56%
inactive	–	–	–	CNc1ncnc2c1ncn2C/C=C\CC(COP(=O)(O)O)COP(=O)(O)O (stereo in doubt; 16) [listing 2 of 2 here]	54%
inactive	> 30 µM	–	–	CNc1ncnc2c1ncn2CCCC(COP(=O)(O)O)COP(=O)(O)O	68%
inactive	> 50 µM	–	–	CNc1ncnc2c1ncn2CCCCC(COP(=O)(O)O)COP(=O)(O)O	65%
